Compounds with a hit are over-represented: about 3.5% of the library has one in this group of screens.
MrgX1 PAM = human MrgX1 positive allosteric modulation, primary screen; Q96LB2; MrgX1-HEK293, Fluo-4 calcium flux, FDSS; active compounds read high; B-score at 10 µM; 0.63% of 310,000 active;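 active = plate-corrected calcium response at least 3 library SD above typical, normal starting fluorescence, not activating the receptor alone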;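 also: compound read alongside a low EC10 to EC30 dose of BAM8-22 agonist; peak minus trough fluorescence over baseline measured at the second addition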
Target sequence (Q96LB2 whole entry, looked up): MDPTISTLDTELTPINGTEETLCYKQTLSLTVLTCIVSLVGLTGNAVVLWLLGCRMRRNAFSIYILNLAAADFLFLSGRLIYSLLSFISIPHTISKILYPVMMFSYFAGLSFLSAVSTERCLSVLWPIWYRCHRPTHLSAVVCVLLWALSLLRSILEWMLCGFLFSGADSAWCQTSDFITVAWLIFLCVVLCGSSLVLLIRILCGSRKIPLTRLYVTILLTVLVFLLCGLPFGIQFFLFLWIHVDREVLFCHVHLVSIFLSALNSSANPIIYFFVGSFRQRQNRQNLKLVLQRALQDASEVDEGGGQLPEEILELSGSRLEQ
MrgX1 antagonist = blocks BAM8-22 activation of human MrgX1 receptor | MRGX1-HEK293 calcium flux, Fluo-4, BAM8-22 antagonism; active compounds read low | B-score at 10 µM | 1.3% of 310,000 active | AID 588676;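 active = calcium-response B-score plate-corrected more than 3 library SD below zero, starting fluorescence within 5 deviations, no agonist response on first addition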;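 also: peak minus trough fluorescence over baseline after final BAM8-22 challenge near maximal dose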
RGS4 inh = inhibitors of human RGS4; 0.45% of 310,000 active; B-score at 10 µM; AID 463165; HEK293 M3R/RGS4 inducible, Fluo-4 calcium flux; active compounds read high; triggered by carbachol at its EC20;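 active = B-score, a plate-corrected calcium signal, over three deviations above library mean, with baseline fluorescence within five deviations of library mean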;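 also: RGS4 expression induced by doxycycline in cells with stable M3 receptor; B-score is computed from the integrated fluorescence ratio over baseline after carbachol; higher B-score means a larger calcium signal and so more RGS4 inhibition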
Target sequence (P49798 whole entry, looked up): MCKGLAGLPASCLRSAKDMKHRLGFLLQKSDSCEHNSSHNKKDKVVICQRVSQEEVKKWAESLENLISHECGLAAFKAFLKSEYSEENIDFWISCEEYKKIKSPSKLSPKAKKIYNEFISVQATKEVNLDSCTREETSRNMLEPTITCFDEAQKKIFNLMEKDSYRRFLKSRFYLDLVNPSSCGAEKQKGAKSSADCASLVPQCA
MrgX1 ag = activates human MrgX1 receptor signaling. Q96LB2. MrgX1-HEK293 cells, Fluo-4 calcium fluorescence, agonist mode; active compounds read high. B-score at 10 µM. 0.44% of 310,000 active;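 active = calcium response B-score plate-corrected fluorescence ratio at least 3 library SD, with starting fluorescence B-score inside 5 SD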
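Assay system: MrgX1-expressing HEK293 cells / Amount: fifteen thousand cells per well / Doses: test compound in the initial addition of three / Timing: cells plated overnight, dye loaded 0.5 h 37 °C, 0.5 h room temperature / Technique: kinetic calcium dye fluorescence, Fluo-4 NW / Control set: positive and negative controls per plate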
RGS4 pot = RGS4 potentiation or activation; HEK293 M3R/inducible RGS4, carbachol calcium flux Fluo4; active compounds read low; B-score at 10 µM; 0.92% of 310,000 active;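 active = B-score of the integrated calcium signal more than 4 SD below the library mean, with starting fluorescence not abnormally high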;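 also: negative B-score means reduced calcium response which marks RGS4 activation or potentiation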
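System – HEK293 FlpIn-TREx cells, stable M3R, doxycycline-inducible RGS4 · Reagent – ECmax carbachol challenge · Times – compound preincubation 20 min at room temperature before agonist · Technique – Fluo4 fluorescence kinetic imaging of calcium · Measure – B score of integrated Fluo4 ratio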
MrgX1 PAM conf = reconfirmed allosteric activator of human MrgX1 receptor; shares compounds with MrgX1 PAM; MrgX1-HEK293, Fluo-4 calcium fluorescence, FDSS; activation (ratio percentage), % at 10 µM; 13% of 1,200 active; AID 602413;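 active = ratio at least 3 SD above the weak peptide control, stable starting fluorescence, no direct agonism earlier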;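 also: compound followed by low BAM8-22 agonist challenge near EC20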
HEK293 Ca flux = counter-screen for MrgX1 antagonists: effect in parental HEK293 cells; shares compounds with MrgX1 antagonist; Fluo-4 calcium fluorescence, FDSS; fluorescence ratio F(max-min)/F0 at 10 µM; 2% of 4,000 active; AID 624111;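 active = duplicate-averaged calcium fluorescence ratio at least three times the standard deviation of buffer wells, a nonspecific response in parental cells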
HEK293 Ca counter = activity in parental HEK293 cells without MrgX1; parental HEK293 calcium flux, Fluo-4 fluorescence ratio; active compounds read high; 0.4% of 4,000 active; shares compounds with MrgX1 antagonist; fluorescence ratio F(max-min)/F0 at 10 µM;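 active = calcium fluorescence ratio, averaged over duplicates, at least 3 SD of the buffer-well ratio, meaning a nonspecific response in receptor-free cells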;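 also: untransfected parental HEK293 lacking MrgX1 used as counterscreen for MrgX1 allosteric activators; fluorescence change taken during the second addition on a kinetic imager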
HEK293 Ca cntr2 = counter-screen for MrgX1 activators: effect in parental HEK293 cells. shares compounds with MrgX1 antagonist. Fluo-4 calcium fluorescence (FDSS); active compounds read high. fluorescence ratio F(max-min)/F0 at 10 µM. 8.7% of 4,000 active. AID 624115;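 active = calcium fluorescence ratio at least three times the spread of buffer wells, meaning a non-specific response in parental cells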
Numbers without * were called inactive; i = inactive; · = not tested or not shown.

SMILES	MrgX1 PAM	MrgX1 antagonist	RGS4 inh	MrgX1 ag	RGS4 pot	MrgX1 PAM conf	HEK293 Ca flux	HEK293 Ca counter	HEK293 Ca cntr2
COc1cc(SC)ccc1C(=O)NCc1ccc(C)cc1	6.53*	i	i	i	i	i	i	i	i
CCCn1c(O)c(N=NC(=O)CNC(=O)c2ccncc2)c2ccccc21	i	i	i	i	i	·	·	·	·
O=C(/C=C/Nc1ccc(F)c(F)c1)c1cccs1	i	i	i	i	i	·	·	·	·
COc1ccc(Nc2nc3ccccc3n3nnnc23)cc1	13*	i	i	i	i	i	i	i	i
N/C(=N\OC(=O)COc1ccc([N+](=O)[O-])cc1)c1ccncc1	i	i	i	i	i	·	·	·	·
COc1ccc(-c2nn(-c3ccccc3)cc2CO)cc1	9.97*	i	i	i	i	i	i	i	i
COc1ccc(CCN2CC(C(=O)NCc3cnn(C(C)C)c3)CCC2=O)cc1 (centres undefined)	i	i	i	i	i	·	·	·	·
CCOc1ccccc1N1CCN(Cc2cccc(OC)c2OC)CC1	i	i	i	i	i	·	·	·	·
Cc1ccc(C(=O)CCC(=O)N2CCN(c3ccccc3O)CC2)cc1	i	i	i	i	i	·	·	·	·
CCCOc1cc(CC(=O)NCc2ccco2)ccc1OC	i	i	i	i	i	·	·	·	·
CCC(=O)N1CCN(c2ccc(NC(=O)c3ccco3)cc2Cl)CC1	·	·	i	·	i	·	·	·	·
CCc1ccc(N(CC(=O)Nc2ccc(OC)cc2OC)S(C)(=O)=O)cc1	14.7*	i	i	i	i	i	i	i	i
CC(C)(C)c1ccc(-n2ncc3c2CCCC3NC(=O)CN2CCCC2=O)cc1 (centres undefined)	13.3*	i	i	i	i	i	i	i	i
CC1(C)CC2CC(C)(CN2c2ncnc3ccccc23)C1 (centres undefined)	24.5*	i	i	i	i	25.5%*	i	i	i
c1ccc(N2CCN(c3ncnc4sc5c(c34)CCC5)CC2)cc1	i	i	i	i	i	·	·	·	·
Cc1ccc(N(CN2C(=O)C3C4CCC(C4)C3C2=O)C(=O)c2ccco2)cc1 (centres undefined)	i	i	i	i	i	·	·	·	·
COCc1cc(Sc2ccc(Cl)cc2)nc(-c2ccccc2)n1	13.5*	i	i	i	i	i	i	i	i
COc1ccc(C(=O)NC(=S)NNC(=O)c2cnccn2)cc1OC	i	i	i	i	i	·	·	·	·
Cc1cccc(N=Nc2c(N)n[nH]c2-c2ccc(Cl)cc2)c1	i	i	i	i	i	·	·	·	·
COc1ccc(-c2cc(C(F)(F)F)n3ncc(C(=O)N(C)Cc4ccccc4)c3n2)cc1	6.94*	i	i	i	i	i	i	i	i
Cc1cc(S(=O)(=O)NC(C)C)ccc1OCC(=O)NCc1ccccc1	i	i	i	i	i	·	·	·	·
N=c1sccn1CC(=O)N1N=C(c2ccc(Cl)cc2)CC1c1ccco1 (centres undefined)	20.8*	i	i	i	i	i	i	i	i
NC(=O)CSc1nc(C23CC4CC(CC(C4)C2)C3)nc2ccccc12	16.8*	i	i	i	i	14.3%*	i	i	i
CN(C)C(CNC(=O)C1CCN(S(=O)(=O)c2cccc(Cl)c2Cl)CC1)c1ccccc1 (centres undefined)	i	i	i	i	i	·	·	·	·
Cc1ccc(OCc2n[nH]c(=S)n2-c2ccc(Br)cc2)cc1	7.6*	i	i	i	i	i	i	i	i
SMILES	MrgX1 PAM	MrgX1 antagonist	RGS4 inh	MrgX1 ag	RGS4 pot	MrgX1 PAM conf	HEK293 Ca flux	HEK293 Ca counter	HEK293 Ca cntr2
COc1ccc2nc(Nc3nc(CSc4nc5ccccc5[nH]4)cc(=O)[nH]3)nc(C)c2c1	i	i	i	i	i	·	·	·	·
CC(=O)NC(Cc1ccc(F)cc1)C(=O)NC1CCN(C(=O)Nc2ccc(F)cc2)CC1 (centres undefined)	59.5*	i	i	i	i	i	i	i	i
NS(=O)(=O)c1cc(C(=O)NCCc2ccccn2)ccc1Cl	21.1*	i	i	i	i	i	i	i	i
CSc1nccc(Nc2ccccc2)c1C#N	15.5*	i	i	i	i	8.6%*	i	i	i
Cn1c(=O)c2c(nc(CN3CCc4ccccc4C3)n2Cc2ccccc2)n(C)c1=O	16.5*	i	i	i	i	13.1%*	i	i	i
Cc1nc(SC(C)C(=O)NC2CCCCC2C)c2c(C)c(C)sc2n1 (centres undefined)	i	i	i	i	i	·	·	·	·
COCC(C)n1c(SCC(=O)c2cc(C)n(C)c2C)nc2ccccc2c1=O (centres undefined)	13.4*	i	i	i	i	i	i	i	i
O=C(c1ccc(Cl)c(Cl)c1)N1CCC(=O)N(C(COCc2ccccc2)Cc2ccccc2)CC1 (centres undefined)	i	i	i	i	i	·	·	·	·
CCN(C(=O)COC(=O)CSc1ccc(C)c(C)c1)C1CCS(=O)(=O)C1 (centres undefined)	i	i	i	i	i	·	·	·	·
Cc1nc(NCCOc2ccccc2)sc1C(=O)Nc1ccccc1	i	i	i	i	i	·	·	·	·
COc1ccc(OCCC(=O)NCC23CC4CC(CC(C4)C2)C3)cc1	8.85*	i	i	i	i	i	i	i	i
Cc1cccc(C)c1NC(=O)CN(C)C(=O)c1cccc(S(=O)(=O)N2CCN(c3ccc(F)cc3)CC2)c1	9.02*	i	i	i	i	i	i	i	i
CC(=O)c1ccc(NC(=O)c2cc(CC(C)C)nc3ccccc23)cc1	i	i	i	i	i	·	·	·	·
COc1cccc(CNc2cccc(C(F)(F)F)c2)c1O	35.5*	i	i	i	i	10.3%*	i	i	i
O=C(Nc1nc2c(F)cc(F)cc2s1)c1ccco1	15.6*	i	i	i	i	i	i	i	i
